# Screening data (PubChem)
# NF-kB neuron act: activators of NF-kB expression in neurons, primary screen, cell-based, HTS. human neuronal cells, NF-kB reporter expression; stronger effect = higher value. fold change at 12.5 µM. actives 1.6% (n = 190,000); in the data active means fold change above about 3.3
# STAT3 act-1: IL-6 driven STAT3 reporter potentiators, primary screen, U3A cells, luciferase, luminescence, MLSCN library; IL-6 STAT3-luciferase reporter; 100% = signal with IL-6 EC80 alone; activation (% of control), % at 5.6 µM; AID 871, 2007; actives 0.91% (n = 190,000);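 active means activation above the screen-wide mean of compound activation plus 3 SD, cut at about 130% in these data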
#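 Material: human U3A cells carrying STAT3-luciferase construct. Measured by: reporter luminescence signal. Timing: compound 1 h, then IL-6 6 h at 37 °C.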
# STAT1 act-1: STAT1 signaling activators, primary screen, cell-based, HTS, luciferase reporter. activation (% of control), % at 5.5 µM. NIH 3T3 STAT1-luciferase reporter, IFN-gamma, luminescence; 100% = IFN-gamma alone, no compound. AID 932, 2007. actives 2.6% (n = 200,000);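 active means activation above the screen-wide mean activation plus 3 SD, cut at about 130% in these data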
# APP 5'UTR act: activators of APP 5'UTR luciferase reporter, primary screen, SH-SY5Y cells; SH-SY5Y APP 5'UTR luciferase reporter, luminescence; zero percent = DMSO vehicle wells; actives 1% (n = 190,000); activation, % at 2 µM;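 active means activation above a set limit, based on mean plus 3 SD of controls, cut at about 140% in these data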
# STAT1 inh: STAT1 signaling inhibitors, primary screen, cell-based, HTS, luciferase reporter; NIH 3T3 STAT1-luciferase reporter, IFN-gamma, luminescence; inhibition, % at 5.5 µM; actives 0.35% (n = 200,000);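 active means inhibition above a set limit, the mean inhibition across all tested compounds plus 3 SD, cut at about 34% in these data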
# STAT3 inh: IL-6 driven STAT3 reporter inhibitors, primary screen, U3A cells, luciferase, luminescence, MLSCN library; IL-6 STAT3-luciferase reporter; host cell line lacks STAT1; inhibition, % at 5.5 µM; actives 0.89% (n = 190,000); AID 862, 2007;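 active means inhibition above the mean inhibition across all screened compounds plus 3 SD, cut at about 44% in these data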
# STAT3 act-2: STAT3 reporter potentiators, retest of hits, confirmation, U3A cells, luciferase, luminescence. AID 1267, 2008. potentiation (% of control), % at 5.7 µM. IL-6 potentiation; U3A cells lack STAT1; 100 means same as IL-6 alone. shares compounds with STAT3 act-1. actives 64% (n = 1,200);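 active means percent activation of the STAT3 luciferase reporter above a set limit taken from the earlier primary screen, cut at about 130% in these data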
# NFkB act 2: NF-kB reporter activators in human cells, counter-screen for STAT3 activator project | shares compounds with STAT3 act-1 | NF-kappaB reporter activation | activation (% of control), % at 5.7 µM | actives 11% (n = 1,200); in the data active means activation above about 120%;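 further: reporter induced by TNF-alpha stimulation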
# STAT1 act-2: STAT1 reporter activators, IFN-gamma induced, counter-screen for STAT3 activator project, cell-based, NIH 3T3, luciferase luminescence; shares compounds with STAT3 act-1; NIH 3T3 STAT1-luciferase reporter; activation (% of control), % at 5.7 µM; actives 13% (n = 1,200); AID 1318, 2008;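 active means activation above the solvent-only control well mean plus 3 SD, set per screening run, cut at about 120% in these data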
# Hits are given with their value; i = inactive; nt = no result shown. Rows were chosen to be rich in hits. Some 4.9% of all compounds tested hit in one or more screens of this group.
SMILES,NF-kB neuron act,STAT3 act-1,STAT1 act-1,APP 5'UTR act,STAT1 inh,STAT3 inh,STAT3 act-2,NFkB act 2,STAT1 act-2
CCOc1ccc(CN2CCN(Cc3cc4ccccc4[nH]3)CC2CCO)cc1 (stereo unspecified),i,143,i,i,i,i,191,i,i
Cc1cc(C)nc(/N=C(\N)Nc2ccc(OCc3ccccc3)cc2)n1,i,i,i,i,i,i,nt,nt,nt
Cc1nc(/N=C(\N)Nc2ccccc2)nc2ccccc12,i,165,i,i,i,i,157,i,i
CCOC(=O)C1(Cc2ccccc2)CCCN(C2CCCC2)C1 (stereo unspecified),i,i,i,i,i,i,nt,nt,nt
N#C/C(=C\c1ccc(-c2ccc(C(=O)O)cc2)o1)c1nc2ccccc2[nH]1,i,189.4,i,i,i,i,204.6,134.2,140.5
CC1=CCC2C(=O)N(CCc3c[nH]c4ccccc34)C(=O)C2C1 (stereo unspecified),i,142,i,i,i,i,i,i,i
COc1cc(CN2CCNC(=O)C2CC(=O)N(C)Cc2ncc[nH]2)cc(OC)c1 (stereo unspecified),i,i,i,i,i,i,nt,nt,nt
COc1ccccc1-c1c(C(F)(F)F)oc2cc(OC(=O)c3cccc([N+](=O)[O-])c3C)ccc2c1=O,i,i,i,i,i,i,nt,nt,nt
O=C(Cc1coc2ccc3ccccc3c12)Nc1nnc(C2CC2)s1,i,153,i,i,i,i,148,i,i
COc1ccc(CCN=C(N)Nc2nc(C)cc(C)n2)cc1,i,i,i,i,i,i,nt,nt,nt
O=C(C1CCCO1)N1CCN(c2c3c(nc4cc(-c5ccc(F)cc5)nn24)CCC3)CC1 (stereo unspecified),i,137,i,i,i,i,i,i,i
C=CCn1c(C)cc(C(=O)Cn2ncc(Cl)c(Cl)c2=O)c1C,i,i,i,i,i,i,nt,nt,nt
CCCn1c(N2CCN(CC(=O)c3c[nH]c4ccccc34)CC2)nc2c1c(=O)[nH]c(=O)n2C,i,147,i,i,i,i,139,i,i
CS(=O)(=O)N1CCCC(C(=O)Nc2ccc3c(c2)OCCO3)C1 (stereo unspecified),i,i,i,i,i,i,nt,nt,nt
O=C(CN1CCNCC1)Nc1ccc(Oc2ccccc2)cc1,i,141,i,i,i,i,139,i,i
COc1ccc(C)cc1NC(=O)Nc1ccc(Br)cn1,i,144,i,i,i,i,i,i,i
Cc1nnc(SCc2nc3ccccc3s2)n1-c1ccccc1,i,147,i,i,i,i,149,i,134
O=C(NC1=NCCS1)c1ccccc1OCc1ccccc1Cl,i,i,i,i,i,i,nt,nt,nt
CCOC(=O)c1ccc(NC(=O)CSc2ccc(-c3ccncc3)nn2)cc1,i,i,i,i,i,i,nt,nt,nt
O=C(NCc1ccncc1)C(=O)N/N=C/c1ccc(OCc2ccccc2)cc1,i,i,i,i,i,i,nt,nt,nt
O=C/C(=C\Nc1ccc(Cl)cn1)c1nc2cc(Cl)ccc2o1,i,144.6,i,nt,i,i,i,i,i
O=C(C1CC(=O)N(C2CCCCC2)C1)N1CCc2ccccc21 (stereo unspecified),i,139,i,i,i,i,i,i,i
Cn1c(=O)c(-c2ccccc2N)nc2ccccc21,i,i,i,i,i,i,nt,nt,nt
CCC(C)C(=O)Nc1nc(C)c(-c2csc(Nc3ccc(Cl)cc3)n2)s1 (stereo unspecified),i,138.8,i,i,i,i,i,i,i
CCOC(=O)C1(Cc2ccccc2C(F)(F)F)CCN(C2CCN(C(C)=O)CC2)CC1,i,i,i,i,i,i,nt,nt,nt
SMILES,NF-kB neuron act,STAT3 act-1,STAT1 act-1,APP 5'UTR act,STAT1 inh,STAT3 inh,STAT3 act-2,NFkB act 2,STAT1 act-2
CCC(C)Sc1nc2c([nH]c3ccccc32)c(=O)n1C (stereo unspecified),i,165.5,i,i,i,i,i,i,i
O=C(COC(=O)Cc1c[nH]c2ccccc12)Nc1cccc2ccccc12,i,i,i,i,i,i,nt,nt,nt
O=C(Nc1nc2c(s1)COc1ccccc1-2)c1cccs1,i,139,i,i,i,i,i,154,136
Cc1csc(NC(=O)Cc2coc3cc(C)c(C(C)C)cc23)n1,i,137,i,i,i,i,i,i,i
Cc1ccc2[nH]c(C(=O)O)c(NC(=O)CN3CCN(c4cccc(C)c4C)CC3)c2c1,i,147,i,i,i,i,i,i,i
CCSc1nc2c(c(=O)[nH]1)C(c1cccs1)C(C(=O)OC)=C(C)N2 (stereo unspecified),i,i,i,i,i,i,nt,nt,nt
O=S(=O)(Nc1ccc2c(c1)OCO2)c1cccs1,i,i,i,i,i,i,nt,nt,nt
COc1cccc(-c2nc(NC(C)(C)C)c3ccccc3n2)c1O,i,143,i,i,i,i,i,i,i
c1ccc(CN2CCN(CCOCCOc3ccc4c(c3)CCC4)CC2)cc1,i,i,i,i,i,i,nt,nt,nt
CC(=O)Nc1ccc(S(=O)(=O)Nc2nc3ccccc3nc2N2CCc3ccccc3C2)cc1,i,137,i,i,i,i,140,i,i
CC(=O)Nc1ccc2c(c1)OCCO2,i,i,i,i,i,i,nt,nt,nt
Cc1nn2c(-c3ccccc3)nnc2c2ccccc12,i,170.1,i,i,i,i,142.6,i,i
C/C(=C\C(=S)Nc1ccccc1)Nc1cccc2ccccc12,i,155,i,i,i,i,142,i,i
Cc1cc(C)c(NC(=O)C(C)c2cccc(C(=O)c3ccccc3)c2)c(C)c1 (stereo unspecified),i,i,i,i,i,i,nt,nt,nt
Cc1cccc(NC(=O)CN(C)S(=O)(=O)c2ccc(Br)cc2)n1,i,i,i,i,i,i,nt,nt,nt
